Test results taken from ChEMBL document CHEMBL1124963, “Antifolate and antibacterial activities of 5-substituted 2,4-diaminoquinazolines” (J Med Chem, 1990).

Legend:
Escherichia coli = assay: Antibacterial activity (10 e-6 log (1/MIC) towards Escherichia coli; type: functional
Method in brief: (§1)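 Two-fold serial dilution: each compound prepared as a series of solutions differing by a factor of two, each added to a fixed amount of previously prepared test culture, incubated at 37 °C overnight.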

Staphylococcus aureus = assay: Antibacterial activity (10 e-6 log (1/MIC) towards Staphylococcus aureus; type: functional; method in brief: as §1
[1] = Partition coefficient (logP); type: physicochemical; conditions: octanol/water
[2] = Acute toxicity determined in mice by an LD50 test when administered perorally; type: organism-based; conditions: mouse, in vivo, po
[3] = Dissociation constant was determined using UV method; type: physicochemical
Method in brief: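 UV spectrophotometric method. Aqueous stock of compound in distilled water, diluted into 0.01 M NaOH (pH ~12) and 0.001 M HCl (pH ~3) to pick an analytical wavelength from the difference spectrum. Five to seven KH2PO4/borax buffers bracketing the estimated pKa, pH measured at 25 °C. Absorbance read in a 1.0-cm cell at 25.0 °C against buffer. Separate values averaged with SD to give the concentration pKa.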

[4] = Acute toxicity determined in mice by an LD50 test when administered intraperitoneally; type: organism-based; conditions: mouse, in vivo, ip
[5] = Acute toxicity determined in mice by an LD50 test when administered peritoneally; type: organism-based; conditions: mouse, in vivo, ip

Compound	Log 1/MIC (Escherichia coli)	Log 1/MIC (Staphylococcus aureus)	logP [1]	LD50 [2]	pKa [3]	LD50 [4]	LD50 [5]
Nc1nc(N)c2c(I)cccc2n1	1.7	0.4	2.12	~500 mg/kg			
Nc1nc(N)c2c(N3CCOCC3)cccc2n1	-0.6	-0.6	1.11				
CCCNC(=O)c1cccc2nc(N)nc(N)c12	<-0.6	<-0.6	0.83				
CCCOc1cccc2nc(N)nc(N)c12	1.1	0.2	2.26				
CCCCCCOc1cccc2nc(N)nc(N)c12	0	1.1					
COC(=O)c1cccc2nc(N)nc(N)c12	-0.1	-0.6				68 mg/kg	
Nc1nc(N)c2c(Cl)cccc2n1	2.1	1.2	1.72		7.22	100 mg/kg	
CCCSc1cccc2nc(N)nc(N)c12			2.85				
CCCCOc1cccc2nc(N)nc(N)c12	0.6	0.4	2.81				
Nc1nc(N)c2c(F)cccc2n1	1.7	1.4	1.19	489 mg/kg	7.44	100 mg/kg	
CCOc1cccc2nc(N)nc(N)c12	1.7	0.2	1.69			~100 mg/kg	
COc1cccc2nc(N)nc(N)c12	2.1	1	1.18	~500 mg/kg	8.32	137 mg/kg	
Nc1nc(N)c2c(Br)cccc2n1	2.2	1.5	1.91	271 mg/kg			
Nc1nc(N)c2c(N3CCCCC3)cccc2n1			2.66				
Cc1cccc2nc(N)nc(N)c12	1.7	0.5	1.26		8.19	~100 mg/kg	
Nc1ncnc2ccccc12 [4-AMINOQUINAZOLINE]						205 mg/kg	584 mg/kg

More lines, main results first:

Log 1/MIC (Escherichia coli)	Log 1/MIC (Staphylococcus aureus)	logP [1]	Compound	LD50 [2]	pKa [3]	LD50 [4]	LD50 [5]
< -0.6	< -0.6		Nc1nc(N)c2c(Sc3ccccc3)cccc2n1				
<-0.6	<-0.6	0.63	CS(=O)(=O)c1cccc2nc(N)nc(N)c12				
<-0.7	-0.7		Nc1nc(N)c2c(O)cccc2n1				
<0.5	0	1.19	Nc1nc(N)c2c([N+](=O)[O-])cccc2n1		6.24		
2.2	0	1.81	CSc1cccc2nc(N)nc(N)c12				
<-0.5	<-0.5	2.14	Nc1nc(N)c2c(S(=O)(=O)c3ccccc3)cccc2n1				
0.3	<0.2	0.3	Nc1nc(N)c2c(N)cccc2n1				
2.6	0.6	1.69	CCc1cccc2nc(N)nc(N)c12				
0.7	1.3	1.01	Nc1nc(N)c2ccccc2n1		8.08		
-0.4	-0.5	1.65	CN(C)c1cccc2nc(N)nc(N)c12				
-0.6	<-0.7	-0.33	NC(=O)c1cccc2nc(N)nc(N)c12		7.22		
1.3	1.3		Nc1nc(N)c2c(CCc3ccccc3)cccc2n1				
0.8	1	2.82	Nc1nc(N)c2c(OCc3ccccc3)cccc2n1				
0.2	0	2.78	Nc1nc(N)c2c(Oc3ccccc3)cccc2n1				
2	-0.1	2.27	CCSc1cccc2nc(N)nc(N)c12		7.87		
0.8	-0.1	2.05	CC(C)Oc1cccc2nc(N)nc(N)c12				
